Experiments:
[1] = folding enthalpy; higher = less favourable; fluorescence melt of hairpins on a sequencing array, two-state fit; settings: sodium 0.088 M
Method in brief: (§1)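 Melting temperature and folding enthalpy were derived from bootstrapped two-state fits. The fitted temperatures were raised by 9.35 °C to agree with UV melts, and four replicates were combined by inverse variance. The underlying data were Cy3 fluorescence images of library hairpins, with annealed Cy3 and quencher oligos, on a sequenced MiSeq flow cell in 50 mM Na-HEPES pH 8.0, 25 mM NaCl, taken in 2.5 °C steps up to 60 °C, normalised to pre-quench Cy3 and to control constructs.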

[2] = melting temperature; fluorescence melt of hairpins on a sequencing array, two-state fit, raised by 9.35 °C to match UV melts; settings: sodium 0.088 M
Method in brief: as §1

Row | Sequence | folding enthalpy [1] | Tm [2]
1 | GGGTTTTCGAAAGAACCC (((..(((....)))))) | -31.8 kcal/mol | 43.6 °C
2 | GCTAGAGGAAACCCTAGC (((((.(....).))))) | -31.2 kcal/mol | 41.4 °C
3 | GTATAGGGAAACCTGTAC (((.(((....))).))) | -30.3 kcal/mol | 39.2 °C
4 | AACAGGAAACTGTT (((((....))))) | -14.7 kcal/mol | 40.5 °C
5 | GCGGAGCGAAAGCCTCGC (((..((....))..))) | -13.8 kcal/mol | 50.5 °C
6 | GTACTCGAAAGAGCGTAC ((((((....)))..))) | -10.7 kcal/mol | 28.5 °C
7 | GGTAAGGGAAACCTTACC (((((((....))))))) | -46.1 kcal/mol | 57.5 °C
8 | GCGACCGAAAGGTGCCGC ((((((....)))..))) | -15.6 kcal/mol | 50.4 °C
9 | GACCGCCGAAAGGCAGTC (((.(((....))).))) | -20.9 kcal/mol | 54.3 °C
10 | GATCGTCTTACGATC ((((((...)))))) | -34.8 kcal/mol | 57.1 °C
11 | GGTTCCCGAAAGGGGACC (((.(((....))).))) | -30.8 kcal/mol | 67.6 °C
12 | GTTGTCGGAAACGACAGC (.(((((....))))).) | -24 kcal/mol | 55.7 °C
13 | GATCAAATTTTGATC ((((((...)))))) | -31.4 kcal/mol | 43 °C
14 | GCGCCAGGAAACTAGCGC ((((.((....)).)))) | -42.1 kcal/mol | 52.5 °C
15 | GCAAGGCGAAAGCCACGC ((..(((....)))..)) | -14.6 kcal/mol | 47.1 °C
16 | GGACCCGAAAGGGCTTCC ((((((....)))..))) | -17 kcal/mol | 40.6 °C
17 | GATCATCCCCATGATC ((((((....)))))) | -34.9 kcal/mol | 46.2 °C
18 | GTGTACGGAAACACACAC ((((..(....)..)))) | -12.6 kcal/mol | 31.9 °C
19 | GCAGTTGAAAAACTGC ((((((....)))))) | -37.8 kcal/mol | 58.9 °C

Row | Sequence | folding enthalpy [1] | Tm [2]
20 | GTGGGCGAAAGCCGCCAC ((((((....)))..))) | -13.3 kcal/mol | 42.3 °C
21 | GGCTTACCGAAAGGTGCC (((..(((....)))))) | -23.1 kcal/mol | 50.2 °C
22 | GCAATAACGAAAGTTTGC (((..(((....)))))) | -26 kcal/mol | 41.3 °C
23 | GCAGCTTCGAAAGAATGC (((..(((....)))))) | -12.8 kcal/mol | 29.1 °C
24 | GTGTACGCGAAAGCGCAC (((..(((....)))))) | -16.7 kcal/mol | 48.9 °C
25 | GCGATGCGAAAGCTTGGC ((.(.((....)).).)) | -15.1 kcal/mol | 43.8 °C
26 | GTCCTAGCGAAAGCTGAC (((..(((....)))))) | -12.7 kcal/mol | 31.5 °C
27 | GTCGGCGAAAGCCTTGAC ((((((....)))..))) | -13 kcal/mol | 40.5 °C
28 | GTCCACGAAAGTGCAGAC ((((((....)))..))) | -16.5 kcal/mol | 36.2 °C
29 | GAGAGCCGAAAGGCGCTC (((.(((....))).))) | -22.9 kcal/mol | 67.8 °C
30 | GTCTATCGAAAGATTGAC (((.(((....))).))) | -35.1 kcal/mol | 46.3 °C
31 | GATCTTCGGTAAGATC ((((((....)))))) | -34 kcal/mol | 41.3 °C
32 | GGTTATCGAAAGATGACC (((.(((....))).))) | -48.6 kcal/mol | 51.7 °C
33 | GTGTCCTCGAAAGAGCAC (((..(((....)))))) | -14.5 kcal/mol | 36 °C
34 | ATTTGGAAACAAAT (((((....))))) | -12.8 kcal/mol | 34.4 °C
35 | GTACCCGAAAGGGAGTAC ((((((....)))..))) | -15.3 kcal/mol | 39.9 °C
36 | GGAGTCGGAAACGGCTCC ((((.((....)).)))) | -45.8 kcal/mol | 61 °C
37 | GATGGCCGAAAGGCGATC (((.(((....))).))) | -23.9 kcal/mol | 52.8 °C
38 | GCTTTCGAAAGAAAAGC ((((((....))).))) | -31.3 kcal/mol | 46.6 °C
